# This is one part of a sample in which hits are shown more often than they occur.
# T cruzi repl: T. cruzi replication inhibition; T. cruzi beta-gal in NIH3T3, luminescence, 90 h; inhibition, % (no concentration beside the values); hit rate 1.4% among 300,000;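 active = mean inhibition across valid replicates above about 55%, limit read from the data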;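 note: signal also drops with host cell toxicity which is not excluded here; 0% = plate median of DMSO wells and 100% = zero luminescence signal; higher percent means less beta-gal luminescence so fewer parasites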
#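 System: mouse NIH/3T3 fibroblasts infected with β-gal-expressing T. cruzi Tulahuen C4 / Input: NIH/3T3 cells, 5,000 per well / Buffer or medium: Low-serum DMEM with 2% FBS / Probe or stimulus: 5000 reporter trypomastigotes per well / Schedule: ≥90 h infection period, 3 h prior cell attachment / Measured by: GalScreen luminescence, 60 min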
# Dynein transport: dynein cargo transport inhibition; AID 1381; z-score, hits read low; hit rate 0.47% among 220,000; 3617.4 mouse cells, GR-EGFP nuclear translocation imaging; test concentration mostly 20 µM; stimulated with dexamethasone, 1 µM; active compounds read low;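 active = plate z-score of nuclear minus cytoplasmic receptor signal below a set negative limit, without overly bright fluorescence or cell loss, cut at about -3.5 in these data, passing the limit was not always enough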;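 note: z-score of nuclear minus cytoplasmic ring GR-EGFP intensity difference per well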
#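 Buffer or medium: tet-free, stripped-serum medium; Also added: dexamethasone, 1.0 µM final; Technique: high-content fluorescence imaging after fixation; Times: 48 h induction, 1 h compound, 30 min dex at 37 °C; Read-out: per-cell GR-EGFP intensity, nucleus versus surrounding cytoplasmic ring, well-averaged.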
# Lmaj promast: reduces viability of Leishmania major promastigotes. inhibition, % at 10 µM. hit rate 9% among 200,000. resazurin fluorescence viability; in the data active = inhibition above about 50%;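 note: promastigotes grown with compound for 44 hours at 28 °C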
# UPR XBP1 act: activators of adaptive arm of unfolded protein response (XBP1). CHO-XBP1 luciferase reporter, IRE1-XBP1 UPR activation, luminescence; percent of tunicamycin response, DMSO as zero. AID 463104. activation, % at 20 µM. hit rate 0.33% among 330,000;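 active = versus positive control, 20 µM dose yields 30% or more activation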;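 note: 100% = tunicamycin at 10 µg/mL and 0% = DMSO only wells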
#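 incubation = overnight seeding at 37 °C, 6 h compound treatment at 37 °C | assay system = CHO-XBP1 cells stably carrying IRE1-XBP1-driven luciferase reporter | input = 1000 cells per well | detection = luciferase luminescence | dosing = single point, 20 µM final compound, 1% DMSO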
# CHOP inh: blocks CHOP induction under ER stress | CHO-K1 CHOP-promoter luciferase, tunicamycin-induced, 15-18 h | inhibition, % at 10 µM | hit rate 3.8% among 220,000 | AID 2732;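 active = compounds that reduced the stress-induced luciferase reporter signal by more than about 70% of percent inhibition, limit read from the data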;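 note: 0% = tunicamycin plus vehicle and 100% = wells without tunicamycin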
# CHOP UPR activ: apoptotic UPR (CHOP) activation | hit rate 0.34% among 330,000 | CHO-CHOP luciferase reporter, luminescence; percent of tunicamycin response over DMSO baseline | activation, % at 10 µM;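 active = at 10 µM dose, activation of 40% or more, normalized to positive control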;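 note: 100% = tunicamycin at 10 µg/mL and 0% = DMSO alone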
#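 Evaluation: % reporter activation, DMSO baseline versus tunicamycin full activation; System: CHO-CHOP luciferase reporter cell line; Input: 500 cells/well; Incubation: 6 h compound treatment, 37 °C; Measured by: Steady-Glo luciferase luminescence; Dosing: one dose, 10 µM in 0.5% DMSO; Buffer or medium: F12 medium, 10% FBS; Benchmarks: positive tunicamycin 10 µg/mL, negative DMSO alone.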
# The depositor's hits bear a star; · = no result given; ! = a repeat was not active.
SMILES,T cruzi repl,Dynein transport,Lmaj promast,UPR XBP1 act,CHOP inh,CHOP UPR activ
Cc1cccc(N2CCN(C(=O)c3ccc(NS(=O)(=O)c4c(C)noc4C)cc3)CC2)c1C,28.9,0.235,97.4*,-4.0,47.0,-1.4
CCOC(=O)c1ccc(NC(=S)NN2CCOCC2)cc1,-5.3,-0.468,53.2*,0.2,18.2,5.7
CC(C)Cc1nc(N2CCN(C(=O)c3ccco3)CC2)c(C#N)c2c1CCC2,27.5,-0.397,51.2*,-0.6,0.9,0.1
Cc1ccccc1-c1ccc(CN2CCN(C)C(CCO)C2)cc1 (configuration not stated),58.5*,·,·,0.3,·,1.0
CCC(=O)NC(c1ccc(OC)c(OC)c1)c1cc(Cl)c2cccnc2c1O (configuration not stated),62.4*,1.78,90.4*,·,31.8,·
Fc1ccc(/C=N/Nc2ncnc3nc[nH]c23)cc1F,-9.6,1.16,50.1*,3.7,-3.7,0.2
CCOC(=O)CSc1nc2ccc(NC(C)=O)cc2s1,-7.9,0.939,-2.9,-1.4,90.0*,0.6
O=C(CN1CCN(C(=O)CN2C(=O)NC3(CCCC3)C2=O)CC1)Nc1cccc(F)c1,·,·,·,-0.3,·,-0.6
COC(=O)c1cc(S(=O)(=O)N(Cc2ccccc2)C(C)(C)C)c[nH]1,4.5,·,·,-2.5,·,-0.8
Cc1csc(CNC(=O)C2CCC(=O)N(CCc3cccc(F)c3)C2)n1 (configuration not stated),-4.5,·,·,-3.2,·,0.3
Cc1nc2ccccc2n1S(=O)(=O)c1ccc(Br)cc1,-4.9,1.83,69.8*,-1.8,29.3,0.6
c1ccc(COc2ccc(OCCCCN3CCCC3)cc2)cc1,40.1,-0.0261,92.1*,-2.5,12.8,2.8
CCOC(=O)CCCCCN(Cc1ccccc1)S(=O)(=O)c1ccc([N+](=O)[O-])cc1,15.3,-0.126,97.5*,-2.7,29.0,-0.5
S=C(c1ccc(-c2cccc(Cl)c2)o1)N1CCCCC1,19.6,-1.19,14.4,7.3,43.7,7.5
c1ccc(CN2CCN(c3ncccn3)CC2)cc1,-22.9,·,·,-0.9,·,1.0
Cc1cccc(Nc2nc(N3CCOCC3)nc(N3CCOCC3)n2)c1,55.7*,·,·,-1.5,·,1.5
CC1CN(CCCCSc2ccccc2)CC(C)O1 (configuration not stated),17.8,·,·,-4.5,·,0.5
COc1ccc(CC2(CO)CCN(Cc3cnn(C)c3C)CC2)cc1,1.5,-0.33,-3.6,-3.0,28.3,0.3
N#CC(=C(\N)Sc1ccccc1N)/C(C#N)=C(/N)Sc1ccccc1N,·,·,·,·,-11.5,·
O=C(c1ccc(-n2cncn2)c([N+](=O)[O-])c1)N1CCN(S(=O)(=O)c2ccccc2F)CC1,-0.4,·,·,1.3,·,0.2
Cc1cc(SCC(=O)N/N=C/c2ccc(O)cc2O)nc2ccccc12,69.0*,·,·,-5.2,·,-0.3
Cc1ccc(C)c(NC(=O)Cn2nc([N+](=O)[O-])c(Br)c2C)c1,20.6,-0.0713,73.3*,-3.7,-6.0,17.4
O=C(O)c1cccc(S(=O)(=O)NCC2COc3ccccc3O2)c1 (configuration not stated),·,·,·,-0.6,·,-0.3
O=C(Cn1c(=O)oc2cc(S(=O)(=O)N3CCCC3)ccc21)NCc1ccc(F)cc1,-8.7,-0.83,98.3*,-2.1,2.8,0.7
CCOC(=O)c1ccc(NC(=S)Nc2ccc(C)cc2)cc1,-18.1,0.589,-7.1,1.7,38.4,0.6
SMILES,T cruzi repl,Dynein transport,Lmaj promast,UPR XBP1 act,CHOP inh,CHOP UPR activ
O=C(NC1CCCCC1)C(c1ccco1)N(CCc1ccccc1)C(=O)C(F)(F)F (configuration not stated),-5.0,0.105,8.4,-2.3,5.4,-0.9
Cc1ccc(-n2nc3c(=O)n(CCCC(=O)NCC(C)c4ccccc4)nc(C)c3c2C)cc1 (configuration not stated),-18.6,·,·,4.0,·,0.3
OCCN(Cc1ccccc1)Cc1ccc(C(F)(F)F)cc1,14.8,-0.469,5.9,0.3,91.4*,-0.4
FC(F)(F)c1cc(-c2ccccc2)nc(N2CCCCC2)n1,7.5,-1.15,-4.6,-3.4,20.5,1.0
CCOC(=O)N1CCC(N2CCN(S(=O)(=O)c3ccc(Cl)cc3)CC2)CC1,15.8,0.87,95.4*,0.1,34.1,1.0
COc1cccc([C@@H]2Oc3ccc(OC)cc3C(=O)[C@H]2O)c1,-12.0,-0.503,13.9,5.8,-11.0,3.1
Cc1cccc2cc(CN(Cc3nnnn3C3CCCC3)C3CCCCC3)c(=O)[nH]c12,-12.2,-0.463,13.0,-2.6,·,-0.5
COc1ccc(C2c3c(-c4ccccc4O)n[nH]c3C(=O)N2CCc2ccc(OC)c(OC)c2)cc1 (configuration not stated),29.0,1.16,89.3*,1.8,22.8,0.5
CC(C)(C)NCc1ccccc1OCc1cccs1,7.1,0.12,82.0*,-1.1,4.9,-1.3
Cc1cc(C)c2sc(NNC(=O)c3ccc(S(=O)(=O)N4CCc5ccccc5C4)cc3)nc2c1,58.7*,0.0723,98.7*,2.3,45.2,-1.1
Cc1ccc2c(CC(=O)NNC(=O)c3ccccc3)coc2c1,-3.9,0.706,54.9*,1.2,29.7,1.5
COc1ccc2c(c1)c(=O)c(C(=O)c1ccccc1)cn2Cc1ccc(C)cc1,15.7,-0.582,51.7*,-5.3,8.0,1.5
O=C(/C=C/c1ccccc1)Oc1cccc2cccnc12,-44.7,2.55,·,5.0,63.8,0.8
CC(C)C(NC(=O)OCc1ccccc1)C(=O)NC(Cc1ccc(O)cc1)C(=O)O (configuration not stated),1.6,·,·,-7.0,·,0.8
COCCn1c(-c2ccc(Cl)cc2)cnc1SCC(=O)NCCc1ccc(OC)c(OC)c1,21.7,-0.686,70.5*,-3.0,-3.2,1.1
CCN(CC)CCN(C(=O)c1ccc2c(c1)CCCC2)c1nc2ccc(C)cc2s1,19.1,·,·,-2.8,·,0.7
O=C(COC(=O)C1CC(=O)N(Cc2ccco2)C1)Nc1nc(-c2ccc(F)cc2)cs1 (configuration not stated),·,·,·,1.9,·,3.7
Cc1ccc(SCCOCCN2CCOCC2)cc1,17.6,·,·,-6.8,·,1.4
